Reference: ChEMBL document CHEMBL4321824, “Structure-Activity Relationships of cyclo(l-Tyrosyl-l-tyrosine) Derivatives Binding to Mycobacterium tuberculosis CYP121: Iodinated Analogues Promote Shift to High-Spin Adduct” (J Med Chem, 2019)

What was measured:
Cytochrome P450 [1] = target: T1, Cytochrome P450 (Mycobacterium tuberculosis, UniProt A0A0T9WNE5); assay: Binding affinity to Mycobacterium tuberculosis CYP121 expressed in Escherichia coli HMS174 (DE3) by UV-visible scanning spectrophotometric analysis
T1 sequence (A0A0T9WNE5 whole entry): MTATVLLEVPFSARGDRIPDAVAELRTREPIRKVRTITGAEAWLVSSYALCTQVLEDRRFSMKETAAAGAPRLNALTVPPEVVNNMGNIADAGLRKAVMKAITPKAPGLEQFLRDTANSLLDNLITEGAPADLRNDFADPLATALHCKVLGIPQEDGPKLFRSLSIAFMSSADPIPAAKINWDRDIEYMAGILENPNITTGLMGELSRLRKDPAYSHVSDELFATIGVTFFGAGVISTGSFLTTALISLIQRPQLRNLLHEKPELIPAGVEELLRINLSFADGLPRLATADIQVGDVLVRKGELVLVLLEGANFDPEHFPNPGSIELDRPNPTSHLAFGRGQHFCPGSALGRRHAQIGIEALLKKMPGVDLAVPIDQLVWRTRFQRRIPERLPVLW
Outline: (§1)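 Spectrophotometric titration of 3–4 µM CYP121 (untagged or N-terminal His6-tagged) at 25 °C in 100 mM potassium phosphate, 200 mM KCl, pH 7.8. Ligand in DMSO added stepwise from 0 µM until no further spectral change; spectra recorded 250–800 nm. Difference spectra taken against ligand-free enzyme, and peak-minus-trough ΔAmax plotted against [ligand]. KD obtained by hyperbolic fit, or Hill fit for sigmoidal data.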

Cytochrome P450 [2] = target: T1, Cytochrome P450; assay: Stability in Mycobacterium tuberculosis assessed as CYP121-catalyzed turnover; format: ADME
Cytochrome P450 [3] = target: T1, Cytochrome P450; assay: Binding affinity to Mycobacterium tuberculosis Mycobacterium tuberculosis CYP121 expressed in Escherichia coli HMS174 (DE3) assessed as compound-adduct formation by measuring high spin complex by UV-visible scanning spectrophotometric analysis relative to control; set-up: concentration or dose not given beside the values
Outline: (§2)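 Fraction of high-spin heme taken from UV-Vis titration spectra of CYP121 (untagged or His6-tagged; 3–4 µM, 25 °C, 100 mM potassium phosphate, 200 mM KCl, pH 7.8). %HS calculated from absorbances at 415 and 393 nm using LS and HS extinction coefficients.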

Cytochrome P450 [4] = target: T1, Cytochrome P450; assay: Binding affinity to Mycobacterium tuberculosis CYP121 expressed in Escherichia coli HMS174 (DE3) assessed as compound-adduct formation by measuring high spin complex at 0.5 to 2 mM incubated for 20 mins by EPR Spectroscopic method (reference value: 0%)
Outline: (§3)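 EPR samples contained 155 µM CYP121 (untagged or His6-tagged) in 100 mM HEPES, 100 mM KCl, pH 7.5, with ligand or DMSO at a final 0.5–2 mM depending on solubility. Samples were incubated 20 min at room temperature and briefly centrifuged before spectra were recorded; the high-spin heme signal was assessed.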

[5] = test system: Mycobacterium tuberculosis; assay: Antimycobacterial activity against Mycobacterium tuberculosis H37Rv assessed as reduction in bacterial growth after 7 days by resazurin based fluorescence assay; format: functional; conditions: 168 h
Outline: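 Mtb H37Rv grown in 7H9 with ADC to OD 0.6–0.8, then diluted to OD600 0.001 and added to 1:2 serial compound dilutions (usually from 100 µM; 0.1% DMSO). Incubated 7 days at 37 °C, then 0.05% w/v resazurin for 24 h at 37 °C. Fluorescence read at 590 nm, background subtracted, and survival expressed relative to untreated wells. Rifampicin served as positive control.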

Cytochrome P450 [6] = target: T1, Cytochrome P450; assay: Binding affinity to Mycobacterium tuberculosis His6-tagged CYP121 by UV-visible scanning spectrophotometric analysis; outline: as §1
Cytochrome P450 [7] = target: T1, Cytochrome P450; assay: Binding affinity to Mycobacterium tuberculosis His6-tagged CYP121 assessed as compound-adduct formation by measuring high spin complex by UV-visible scanning spectrophotometric analysis relative to control; set-up: concentration or dose not given beside the values; outline: as §2
Cytochrome P450 [8] = target: T1, Cytochrome P450; assay: Binding affinity to Mycobacterium tuberculosis His6-tagged CYP121 assessed as compound-adduct formation by measuring high spin complex at 0.5 to 2 mM incubated for 20 mins by EPR Spectroscopic method (reference value: 0%); outline: as §3
Cytochrome P450 [9] = target: T1, Cytochrome P450; assay: Binding affinity to Mycobacterium tuberculosis CYP121 expressed in Escherichia coli HMS174 (DE3) at 120 uM by UV-visible scanning spectrophotometric analysis
Cytochrome P450 [10] = target: T1, Cytochrome P450; assay: Potency index, ratio of cyclo(L-Tyrosine-L-tyrosine) Kd for binding affinity to Mycobacterium tuberculosis CYP121 expressed in Escherichia coli HMS174 (DE3) to test compound Kd for binding affinity to Mycobacterium tuberculosis His6-tagged CYP121 by UV-visible scanning spectrophotometric analysis
Cytochrome P450 [11] = target: T1, Cytochrome P450; assay: Potency index, ratio of cyclo(L-Tyrosine-L-tyrosine) Kd to test compound Kd for binding affinity to Mycobacterium tuberculosis CYP121 expressed in Escherichia coli HMS174 (DE3) by UV-visible scanning spectrophotometric analysis

| SMILES | Kd (Cytochrome P450 [1]) | Stability (Cytochrome P450 [2]) | Activity (Cytochrome P450 [3]) | Activity (Cytochrome P450 [4]) | MIC [5] | Kd (Cytochrome P450 [6]) | Activity (Cytochrome P450 [7]) | Activity (Cytochrome P450 [8]) | Activity (Cytochrome P450 [9]) | Ratio (Cytochrome P450 [10]) | Ratio (Cytochrome P450 [11]) |
| --- | --- | --- | --- | --- | --- | --- | --- | --- | --- | --- | --- |
| O=C1N[C@@H](Cc2ccccc2)C(=O)N[C@H]1Cc1ccccc1 | 2.4 µM | Stable | 3% | 0% | > 100 µM | – | – | – | – | – | – |
| O=C1N[C@@H](Cc2ccc(O)cc2)C(=O)N[C@H]1Cc1ccc(O)cc1 | – | – | 52% | 2.7% | – | – | – | – | – | – | – |
| O=C1N[C@@H](Cc2ccc(O)cc2)C(=O)N[C@H]1Cc1ccccc1 | 80.8 µM | Stable | 5% | 1.4% | > 100 µM | – | – | – | – | – | – |
| Cc1cc(O)cc(C)c1C[C@@H]1NC(=O)[C@H](Cc2ccc(O)cc2)NC1=O | – | Stable | – | – | > 100 µM | > 100 µM | 1% | 1.9% | Not Active | – | – |
| O=C1N[C@@H](Cc2ccc(I)cc2)C(=O)N[C@H]1Cc1ccc(I)cc1 | 0.72 µM | Stable | 3% | 7.5% | > 100 µM | – | – | – | – | <= 100 | – |
| COc1ccc(C[C@@H]2NC(=O)[C@H](Cc3ccc(O)cc3)NC2=O)cc1 | 10.4 µM | Stable | 61% | 64% | > 100 µM | – | – | – | – | – | 3 |
| Cc1cc(C[C@@H]2NC(=O)[C@H](Cc3ccc(O)cc3)NC2=O)cc(C)c1O | – | Stable | – | – | > 100 µM | 15.1 µM | 75% | 62% | – | – | – |
| Cc1cc(O)ccc1C[C@@H]1NC(=O)[C@H](Cc2ccc(O)cc2)NC1=O | – | Stable | – | – | > 100 µM | 39.8 µM | 20% | 0.6% | – | – | – |
| O=C1N[C@@H](Cc2ccc(O)c(I)c2)C(=O)N[C@H]1Cc1ccc(O)c(I)c1 | 0.45 µM | Stable | 100% | 100% | > 100 µM | – | – | – | – | <= 100 | – |
| O=C1N[C@@H](Cc2ccc(O)c(I)c2)C(=O)N[C@H]1Cc1ccc(O)cc1 | – | Stable | – | – | > 100 µM | 0.28 µM | 98% | 86% | – | <= 100 | – |
| O=C1N[C@@H](Cc2ccc(O)c(F)c2)C(=O)N[C@H]1Cc1ccc(O)cc1 | – | Stable | – | – | > 100 µM | 12.8 µM | 36% | 1.2% | – | – | – |
| Cc1cc(C[C@@H]2NC(=O)[C@H](Cc3ccc(O)cc3)NC2=O)ccc1O | – | Stable | – | – | > 100 µM | 1.1 µM | 91% | 11% | – | – | – |
| O=C1N[C@@H](Cc2ccc(F)cc2)C(=O)N[C@H]1Cc1ccc(F)cc1 | 6.3 µM | Stable | 1% | 1.5% | > 100 µM | – | – | – | – | – | – |
| O=C1N[C@@H](Cc2ccc(O)c(Cl)c2)C(=O)N[C@H]1Cc1ccc(O)cc1 | – | Stable | – | – | > 100 µM | 1.5 µM | 68% | 21% | – | – | – |
| COc1ccc(C[C@@H]2NC(=O)[C@H](Cc3ccc(OC)cc3)NC2=O)cc1 | 29.4 µM | Stable | 35% | 56% | > 100 µM | – | – | – | – | – | – |
| O=C1N[C@@H](Cc2ccc(O)c(Br)c2)C(=O)N[C@H]1Cc1ccc(O)cc1 | – | Stable | – | – | > 100 µM | 0.46 µM | 85% | 68% | – | – | – |
| O=C1N[C@H]2Cc3ccc(O)c(c3)-c3cc(ccc3O)C[C@@H]1NC2=O | – | Unstable | – | – | – | – | – | – | – | – | – |
| O=C1N[C@@H](Cc2cc(I)c(O)c(I)c2)C(=O)N[C@H]1Cc1ccc(O)cc1 | – | Stable | – | – | > 100 µM | 9.1 µM | 74% | 38% | – | – | – |
